Laboratory results reported in ChEMBL document CHEMBL1221342, “Synthesis and in vitro antitumor activity of new 4,5-dihydropyrazole derivatives” (Bioorg Med Chem, 2010).

Key:
Format in all cases: functional
NCI-H460 = assay: Growth inhibition of human NCI-H460 cells after 48 hrs by SRB assay; details: NCI-H460, 48 h
Outline: (§1)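 NCI 60-cell-line screen. Cells grown in RPMI1640 with 5% fetal calf serum and 2 mM L-glutamine, with inoculum density set by cell line. Preincubated 24 h, then given compound in DMSO at 10^-4 to 10^-8 M (five 10-fold steps) for 48 h continuous exposure. Growth measured by SRB protein assay. GI50, TGI and LC50 reported as –log molar.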

U-251 = assay: Growth inhibition of human U251 cells after 48 hrs by SRB assay; details: U-251, 48 h; outline: as §1
UO-31 = assay: Growth inhibition of human UO31 cells after 48 hrs by SRB assay; details: UO-31, 48 h; outline: as §1
SR = assay: Growth inhibition of human SR cells after 48 hrs by SRB assay; outline: as §1
NCI-H322M = assay: Growth inhibition of human NCI-H322M cells after 48 hrs by SRB assay; outline: as §1
SNB-75 = assay: Growth inhibition of human SNB75 cells after 48 hrs by SRB assay; details: SNB-75, 48 h; outline: as §1
RXF 393 = assay: Growth inhibition of human RXF393 cells after 48 hrs by SRB assay; details: RXF 393, 48 h; outline: as §1
OVCAR-4 = assay: Growth inhibition of human OVCAR4 cells after 48 hrs by SRB assay; details: OVCAR-4, 48 h; outline: as §1
CCRF-CEM = assay: Growth inhibition of human CCRF-CEM cells after 48 hrs by SRB assay; outline: as §1
SF-268 = assay: Growth inhibition of human SF268 cells after 48 hrs by SRB assay; details: SF-268, 48 h; outline: as §1
T47D = assay: Growth inhibition of human T47D cells after 48 hrs by SRB assay; outline: as §1
HCC 2998 = assay: Growth inhibition of human HCC2998 cells after 48 hrs by SRB assay; details: HCC 2998, 48 h; outline: as §1
SK-MEL-5 = assay: Growth inhibition of human SK-MEL-5 cells after 48 hrs by SRB assay; details: SK-MEL-5, 48 h; outline: as §1
SW-620 = assay: Growth inhibition of human SW620 cells after 48 hrs by SRB assay; details: SW-620, 48 h; outline: as §1
PC-3 = assay: Growth inhibition of human PC3 cells after 48 hrs by SRB assay; details: PC-3, 48 h; outline: as §1
MDA-MB-468 = assay: Growth inhibition of human MDA-MB-468 cells after 48 hrs by SRB assay; details: MDA-MB-468, 48 h; outline: as §1
Malme-3M = assay: Growth inhibition of human MALME-3M cells after 48 hrs by SRB assay; outline: as §1
SF-295 = assay: Growth inhibition of human SF295 cells after 48 hrs by SRB assay; details: SF-295, 48 h; outline: as §1
HCT-15 = assay: Growth inhibition of human HCT15 cells after 48 hrs by SRB assay; details: HCT-15, 48 h; outline: as §1
HL-60(TB) = assay: Growth inhibition of human HL-60(TB) cells after 48 hrs by SRB assay; details: HL-60, 48 h
Outline: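 NCI 60-cell-line screen: cells grown in RPMI1640 with 5% fetal calf serum and 2 mM L-glutamine, preincubated 24 h, then exposed to compound in DMSO at five concentrations (10^-4 to 10^-8 M) for 48 h continuous exposure. Growth estimated by sulforhodamine B protein assay; reported as pGI50 (-log molar concentration inhibiting net cell growth by 50%).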

OVCAR-3 = assay: Growth inhibition of human OVCAR-3 cells after 48 hrs by SRB assay; details: OVCAR-3, 48 h; outline: as §1
NCI-H522 = assay: Growth inhibition of human NCI-H522 cells after 48 hrs by SRB assay; details: NCI-H522, 48 h; outline: as §1
BT-549 = assay: Growth inhibition of human BT549 cells after 48 hrs by SRB assay; details: BT-549, 48 h; outline: as §1
DU-145 = assay: Growth inhibition of human DU145 cells after 48 hrs by SRB assay; details: DU-145, 48 h; outline: as §1
HOP-62 = assay: Growth inhibition of human HOP62 cells after 48 hrs by SRB assay; details: HOP-62, 48 h; outline: as §1
KM12 = assay: Growth inhibition of human KM12 cells after 48 hrs by SRB assay; details: KM12, 48 h; outline: as §1
[1] = Growth inhibition of human […] cells after 48 hrs by SRB assay; outline: as §1
M14 = assay: Growth inhibition of human M14 cells after 48 hrs by SRB assay; details: M14, 48 h; outline: as §1
MCF7 = assay: Growth inhibition of human MCF7 cells after 48 hrs by SRB assay; details: MCF7, 48 h; outline: as §1
TK-10 = assay: Growth inhibition of human TK10 cells after 48 hrs by SRB assay; details: TK-10, 48 h; outline: as §1
IGROV-1 = assay: Growth inhibition of human IGROV1 cells after 48 hrs by SRB assay; details: IGROV-1, 48 h; outline: as §1
K562 = assay: Growth inhibition of human K562 cells after 48 hrs by SRB assay; details: K562, 48 h; outline: as §1
HT-29 = assay: Growth inhibition of human HT-29 cells after 48 hrs by SRB assay; details: HT-29, 48 h; outline: as §1
HCT-116 = assay: Growth inhibition of human HCT116 cells after 48 hrs by SRB assay; details: HCT-116, 48 h; outline: as §1
A498 = assay: Growth inhibition of human A498 cells after 48 hrs by SRB assay; details: A498, 48 h; outline: as §1

COc1ccc(C2CC(c3cc(OC)c(OC)c(OC)c3)=NN2)cc1 (centres undefined)
20 µM: GI50 (SF-268) | TGI ([1]; read-out: pTGI (converted))
3.16 µM: GI50 (NCI-H460) | GI50 (HCT-15) | GI50 (NCI-H522) | GI50 [1]
2 µM: GI50 (HL-60(TB))
5.01 µM: GI50 (UO-31) | GI50 (SW-620) | GI50 (SF-295)
7.94 µM: GI50 (BT-549)
39.8 µM: TGI (HCC 2998; read-out: pTGI (converted)) | GI50 (TK-10)
31.6 µM: GI50 (DU-145) | GI50 (HOP-62)
> 100 µM: TGI (U-251; read-out: pTGI (converted)) | TGI (UO-31; read-out: pTGI (converted)) | TGI (NCI-H322M; read-out: pTGI (converted)) | TGI (RXF 393; read-out: pTGI (converted)) | TGI (OVCAR-4; read-out: pTGI (converted)) | TGI (CCRF-CEM; read-out: pTGI (converted)) | TGI (SF-268; read-out: pTGI (converted)) | TGI (T47D; read-out: pTGI (converted)) | TGI (SW-620; read-out: pTGI (converted)) | TGI (PC-3; read-out: pTGI (converted)) | TGI (Malme-3M; read-out: pTGI (converted)) | TGI (SF-295; read-out: pTGI (converted)) | TGI (HCT-15; read-out: pTGI (converted)) | TGI (BT-549; read-out: pTGI (converted)) | TGI (DU-145; read-out: pTGI (converted)) | TGI (HOP-62; read-out: pTGI (converted)) | TGI (KM12; read-out: pTGI (converted)) | TGI (M14; read-out: pTGI (converted)) | TGI (TK-10; read-out: pTGI (converted)) | TGI (IGROV-1; read-out: pTGI (converted)) | TGI (K562; read-out: pTGI (converted)) | TGI (HT-29; read-out: pTGI (converted)) | TGI (HCT-116; read-out: pTGI (converted))
79.4 µM: GI50 (NCI-H322M)
10 µM: GI50 (RXF 393) | GI50 (HCC 2998)
6.31 µM: GI50 (CCRF-CEM) | GI50 (PC-3) | GI50 (IGROV-1) | GI50 (A498)
30.2 µM: TGI (NCI-H460; read-out: pTGI (converted))
1 µM: GI50 (SR)
2.51 µM: GI50 (MCF7) | GI50 (K562)
12.6 µM: GI50 (OVCAR-4) | TGI (HL-60(TB); read-out: pTGI (converted)) | GI50 (M14)
25.1 µM: TGI (SK-MEL-5; read-out: pTGI (converted)) | GI50 (Malme-3M) | TGI (MCF7; read-out: pTGI (converted))
3.98 µM: GI50 (U-251) | TGI (SR; read-out: pTGI (converted)) | GI50 (SNB-75) | GI50 (T47D) | GI50 (SK-MEL-5) | GI50 (MDA-MB-468) | GI50 (OVCAR-3) | GI50 (KM12) | GI50 (HT-29) | GI50 (HCT-116)
63.1 µM: TGI (MDA-MB-468; read-out: pTGI (converted))
36.3 µM: TGI (NCI-H522; read-out: pTGI (converted))
50.1 µM: TGI (OVCAR-3; read-out: pTGI (converted)) | TGI (A498; read-out: pTGI (converted))
